Screening data as filed in PubChem BioAssay.
The list is not random: actives were taken first. Their share in the collection is about 3%.
Apaf1 inhib: blocks human Apaf-1 apoptosome activity | O14727 | reconstituted apoptosome caspase-3 activity, DEVD-Rh110 fluorescence | inhibition, % at 20 µM | hit rate 0.71% among 330,000; active = inhibition of at least 40% at 20 µM;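 note: plate controls were DMSO wells for no effect and DEVD-CHO caspase inhibitor wells for full effect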
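Assay system – apoptosome proteins · Medium – Hepes buffer, pH 7.5 · Also added – cytochrome c with DEVD-Rh110 · Timing – 30 min compound preincubation, 50 min activation, room temperature · Detection – Rh110 fluorescence, excitation 480 nm, emission 540 nm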
SENP8 block-1: SENP8 (human) protease inhibition. inhibition, % at 20 µM. hit rate 0.64% among 360,000. Q96LD8. recombinant SENP8, Nedd8 substrate fluorescence; in the data active = inhibition mostly above about 40%, no sharp cut-off; inactive = mostly below about 27%
SENP6 block: blocks the human protease SENP6; Q9GZR1; Recombinant SENP6 catalytic domain, aminoluciferin luminescence; inhibition, % at 10 µM; hit rate 1.8% among 330,000;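 active = inhibition above about 50% at the single tested dose, limit read from the data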;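 note: plate controls were DMSO wells with enzyme for no effect and DMSO wells lacking enzyme for full effect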
Target sequence (Q9GZR1 628-1112 limits assumed): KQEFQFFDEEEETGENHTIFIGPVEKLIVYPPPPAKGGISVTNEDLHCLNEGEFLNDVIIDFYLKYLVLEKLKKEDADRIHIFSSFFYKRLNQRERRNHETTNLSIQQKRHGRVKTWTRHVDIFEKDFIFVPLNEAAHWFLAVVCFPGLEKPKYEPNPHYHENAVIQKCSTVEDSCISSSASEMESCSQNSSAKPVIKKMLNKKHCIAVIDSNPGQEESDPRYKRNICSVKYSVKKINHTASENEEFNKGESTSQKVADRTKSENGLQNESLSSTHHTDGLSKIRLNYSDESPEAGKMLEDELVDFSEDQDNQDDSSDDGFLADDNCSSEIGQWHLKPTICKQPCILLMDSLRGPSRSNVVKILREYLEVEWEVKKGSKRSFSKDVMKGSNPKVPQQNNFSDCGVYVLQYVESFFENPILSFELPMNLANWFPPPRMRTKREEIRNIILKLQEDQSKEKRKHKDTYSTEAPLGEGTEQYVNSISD
SENP7 inh: inhibitors of human SENP7 protease; Q9BQF6; recombinant SENP7, Z-RLRGG-aminoluciferin luminescence, 40 min; inhibition, % at 5 µM; hit rate 1.5% among 330,000; AID 434973;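 active = inhibition above about 50% at the single test dose, limit read from the data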;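 note: plate controls were DMSO with enzyme for no effect and no enzyme buffer wells for full effect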
UBC13 polyUb: blocks human UBC13 polyubiquitin chain formation | P61088 | TR-FRET | inhibition, % at 20 µM | hit rate 0.47% among 330,000; in the data active = inhibition above about 45%, passing the limit was not always enough
Target sequence (P61088 whole entry, looked up): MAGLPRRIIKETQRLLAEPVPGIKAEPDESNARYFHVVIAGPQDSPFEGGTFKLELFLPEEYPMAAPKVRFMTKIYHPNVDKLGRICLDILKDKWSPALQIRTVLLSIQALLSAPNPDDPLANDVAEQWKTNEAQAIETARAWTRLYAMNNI
SENP8 block-2: inhibitors of human SENP8 protease; Q96LD8; purified SENP8, Z-RLRGG-aminoluciferin cleavage, luminescence; inhibition, % at 10 µM; hit rate 1.2% among 330,000; in the data active = inhibition above about 50%
SENP8 conf: confirmation of human SENP8 protease inhibitors. shares compounds with SENP8 block-1. purified SENP8, Nedd8-AMC/pro-Nedd8 cleavage fluorescence, 30 min. inhibition, % at 25 µM. hit rate 15% among 1,400; in the data active = inhibition mostly above about 39%, no sharp cut-off; inactive = mostly below about 34%
An asterisk follows results filed as active; . = no result shown.

SMILES	Apaf1 inhib	SENP8 block-1	SENP6 block	SENP7 inh	UBC13 polyUb	SENP8 block-2	SENP8 conf
CC1=NN(c2ccccc2)C(=O)C1C(=O)c1cc([N+](=O)[O-])cc([N+](=O)[O-])c1 (centres undefined)	15.0	51.1*	17.0	-9.7	12.9	-5.8	-5.4
CCOC(=O)c1cc(OC(C)=O)c2ccc(OC)c(OC)c2c1	.	-495.2	.	.	.	.	.
Cc1ccc(NC(=O)CSCc2c(C)noc2C)cc1C	18.3	40.2*	-16.6	-11.1	-3.9	-7.2	24.6
Cc1ccccc1C1=C/C(=C(\SS/C(C(=O)c2ccc(OCC(=O)O)c(Cl)c2Cl)=C2\C=C(c3ccccc3C)SS2)C(=O)c2ccc(OCC(=O)O)c(Cl)c2Cl)SS1	.	41.0*	.	.	.	.	55.6*
C[C@H]1CN([C@@H](C)CO)C(=O)CCCn2cc(nn2)CO[C@@H]1CN(C)S(=O)(=O)c1ccc(Oc2ccccc2)cc1	.	7.6	.	.	.	.	.
CC1CN(c2ccc([N+](=O)[O-])c(NCCOc3ccccc3)c2)CC(C)N1 (centres undefined)	21.7	38.3*	-14.6	0.9	-22.9	1.1	5.7
CC(=O)/C(=N/Nc1ccc([N+](=O)[O-])cc1)N1CCCc2ccccc21	-6.9	46.7*	-13.2	-8.1	-15.3	-7.3	-11.3
Cc1cc(=O)n2[nH]c(SCc3ccccc3)nc2n1	6.1	11.1	-27.2	-9.3	-9.5	-11.2	.
Cc1ccc(NC(=S)N/N=C/c2ccc(OCCC(C)C)cc2)c(C)c1	4.8	41.2*	-13.1	-7.6	-18.4	-10.3	18.4
CCOC(=O)C1CCN(C(=O)Nc2ccc3oc(C)nc3c2)CC1	-8.6	46.4*	-9.2	-4.3	11.3	7.2	6.2
CCCCN1C(=O)C(CC(=O)NCCc2ccccn2)CC(C(=O)N(CC)CC)=C1C (centres undefined)	.	-1.2	.	.	.	.	.
C[N+](C)(C)C[C@H](O)CC(=O)[O-]	-14.2	45.1*	-8.1	-3.1	12.0	2.2	13.8
O=C(Nc1ccc(N2CCN(Cc3ccccc3)CC2)cc1)c1cccnc1	2.8	44.6*	-30.2	-5.2	-3.6	-0.5	17.8
COc1ccc(-c2[nH][nH]c(=O)c2NC(=O)c2ccccn2)cc1	.	41.6*	.	.	.	.	31.3
Cc1c(C(=O)N(C)C)sc(NC(=O)c2cc([N+](=O)[O-])cc([N+](=O)[O-])c2)c1C#N	2.4	43.7*	-1.7	8.0	-6.8	-2.9	27.6
C/C=C/c1ccc(OCCCn2cncn2)c(OC)c1	7.1	47.1*	-9.7	-15.2	-4.5	-8.3	12.3
COC(=O)c1cc(=O)nc(NN=C2c3ccccc3-c3ccccc32)s1	.	38.3*	.	.	.	.	24.8
CCCCCCCC/C=C\CCCCCCCC(=O)O	2.5	13.1	1.6	9.2	7.9	10.7	.
CC1CCC2C(=O)N(c3ccc(NC4CCN(Cc5ccccc5)CC4)c([N+](=O)[O-])c3)C(=O)C2C1 (centres undefined)	1.9	47.2*	21.0	-6.8	-35.0	-11.8	14.7
COc1ccc(CN2C[C@@H](CO)O[C@@H](n3cnc4c(NC5CCC5)ncnc43)C2)cc1	.	19.1	.	.	.	.	.
COC(=O)CSc1nnc(CNc2ccc(OC)cc2)n1C	15.4	69.2*	-8.9	-4.1	-20.1	-1.2	0.1
COc1ccc(-n2nnnc2C2(C)CCC(=O)N2Cc2ccccc2)cc1 (centres undefined)	.	10.8	.	.	.	.	.
Cc1nc2ccc(S(=O)(=O)Nc3ccc(-c4nc5cccnc5s4)cc3)cc2s1	14.5	-417.3	9.1	7.3	4.4	4.4	.
O=c1cc(Nc2cccc(Br)c2)[nH]c(=O)[nH]1	7.4	12.0	-9.8	1.8	-5.4	-3.9	.
CN(C)CCN(C(=O)c1ccc(N2C(=O)CCC2=O)cc1)c1nc2cc3c(cc2s1)OCO3	4.2	58.8*	-5.2	6.4	-6.1	3.8	47.8*
SMILES	Apaf1 inhib	SENP8 block-1	SENP6 block	SENP7 inh	UBC13 polyUb	SENP8 block-2	SENP8 conf
Cn1cc(C(=O)Nc2ccc3c(c2)CCC3)cn1	8.5	-0.9	-24.2	-8.7	-12.3	-12.9	.
O=C(c1ccccc1)c1ccc(C(=O)N2CCN(c3ccccc3O)CC2)cc1	.	18.2	.	.	.	.	.
COC(=O)N(C)c1nc2ccccc2s1	3.5	26.7	-12.8	4.3	0.3	-3.8	.
Cc1ccccc1Nc1cccc2nonc12	26.6	44.9*	1.3	1.7	-19.2	-6.4	33.9
O=C(CSC1=NNC(c2ccccn2)S1)Nc1cccc(Cl)c1 (centres undefined)	-28.9	24.8	-11.1	8.0	-7.7	-7.7	.
CN(C)CC/C=C1\c2ccccc2Sc2cc(F)c(Cl)cc21	9.1	20.7	-6.9	5.4	30.6	-3.6	.
CC(=O)N(C1=C(N)C(=O)c2ccccc2C1=O)C(C)C	35.3	35.0	25.8	8.8	-36.2	-0.8	.
N#Cc1cccc(C(=O)C(=O)N2CCN(C(=O)OCc3ccccc3)CC2)c1	.	8.3	.	.	.	.	.
CCN(CC)c1ccc(N=Cc2ccccc2[N+](=O)[O-])cc1	62.0*	66.4*	28.4	7.1	-46.6	-7.0	31.0
CC(C)=CCC/C(C)=C/COc1c2occc2cc2ccc(=O)oc12	21.8	57.4*	-12.7	-13.8	-8.4	-12.2	6.8
OCc1cc(Br)ccc1OCc1nc2ccccc2s1	-10.0	-7.3	16.6	15.2	-2.7	-7.4	.
COCCOC(=O)N1CCCCC1c1cc(C(=O)Nc2cccc3c2CCCC3)no1 (centres undefined)	.	26.2	.	.	.	.	.
CCCCC(=O)N(C)c1c(C)nc2ccc(C(=O)Nc3cccc(NS(C)(=O)=O)c3)cn12	.	-22.3	.	.	.	.	.
COc1ccc(-c2cnc3c(NC(C)=O)cc(-c4ccc(C(=O)N5CCOCC5)cc4)cn23)cc1OC	.	-126.9	.	.	.	.	.
O=C(COc1ccc(C(F)(F)F)cc1[N+](=O)[O-])Nc1cccc(C(F)(F)F)c1	-11.3	21.4	-13.1	6.4	-8.1	-7.6	.
Cc1ccc(C2NNC(=O)C2NC(=O)c2ccccc2)cc1 (centres undefined)	10.5	64.0*	3.7	1.4	-8.2	1.2	8.0
COc1cccc(N2C(=O)C(CC(=O)Nc3ccc(F)cc3)N(C3CCCCC3)C2=O)c1 (centres undefined)	3.1	45.6*	-0.6	-2.0	-0.5	7.6	5.1
Cc1ccccc1C(=O)Nc1ccc(-c2nnc(SC(C)C(=O)O)n2C)cc1 (centres undefined)	-15.6	41.0*	-13.2	-11.0	17.2	-4.3	16.0
CC1=NCCN1CCNC(=O)Nc1cc(C)cc(C)c1	-14.3	31.4	-16.4	8.2	5.2	5.3	.
Cc1ccc(-c2cc(-c3ccccc3)no2)c(O)c1	.	-60.8	.	.	.	.	.
CC1=C(C(=O)N(C)C)CC(CC(=O)NC2CCCCC2)C(=O)N1Cc1ccc(F)cc1 (centres undefined)	.	7.6	.	.	.	.	.
